Measured values taken from ChEMBL document CHEMBL5661979, “Pharmacological inhibition of BMK1 suppresses tumor growth through promyelocytic leukemia protein” (Cancer Cell, 2010).

Columns and labels:
[1] = Inhibition of PRKX/PRKY in human HeLa cells lysate at 50 uM pre incubated for 15 mins followed by ADP acyl phosphate probe addition and measured after 10 mins by LC-MS/MS analysis relative to control; conditions: 25 min, condition cancer
[2] = biological target: T1, Mixed lineage kinase domain-like protein (Homo sapiens) (UniProt Q8NB16); experiment: Inhibition of MLKL in human HeLa cells lysate at 10 uM pre incubated for 15 mins followed by ADP acyl phosphate probe addition and measured after 10 mins by LC-MS/MS analysis relative to control; type: subcellular; conditions: time 25.0 min
T1 sequence (whole entry): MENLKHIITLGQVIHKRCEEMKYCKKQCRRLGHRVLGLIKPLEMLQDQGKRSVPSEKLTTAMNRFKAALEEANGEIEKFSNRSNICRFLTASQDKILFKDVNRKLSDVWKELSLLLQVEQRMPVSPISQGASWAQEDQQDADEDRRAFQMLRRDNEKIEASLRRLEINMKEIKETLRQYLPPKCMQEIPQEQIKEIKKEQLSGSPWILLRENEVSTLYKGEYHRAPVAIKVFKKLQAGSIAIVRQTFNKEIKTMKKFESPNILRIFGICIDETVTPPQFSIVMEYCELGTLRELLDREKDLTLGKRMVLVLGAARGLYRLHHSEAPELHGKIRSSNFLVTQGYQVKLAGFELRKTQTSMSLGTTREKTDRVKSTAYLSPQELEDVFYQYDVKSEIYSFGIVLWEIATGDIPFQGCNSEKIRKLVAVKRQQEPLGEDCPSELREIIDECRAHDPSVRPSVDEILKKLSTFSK

[3] = biological target: T2, Serine/threonine-protein kinase D3 (Homo sapiens) (UniProt O94806); experiment: Inhibition of PKD3 in human HeLa cells lysate at 2 uM pre incubated for 15 mins followed by ADP acyl phosphate probe addition and measured after 10 mins by LC-MS/MS analysis relative to control; type: subcellular; conditions: time 25.0 min
T2 sequence (whole entry): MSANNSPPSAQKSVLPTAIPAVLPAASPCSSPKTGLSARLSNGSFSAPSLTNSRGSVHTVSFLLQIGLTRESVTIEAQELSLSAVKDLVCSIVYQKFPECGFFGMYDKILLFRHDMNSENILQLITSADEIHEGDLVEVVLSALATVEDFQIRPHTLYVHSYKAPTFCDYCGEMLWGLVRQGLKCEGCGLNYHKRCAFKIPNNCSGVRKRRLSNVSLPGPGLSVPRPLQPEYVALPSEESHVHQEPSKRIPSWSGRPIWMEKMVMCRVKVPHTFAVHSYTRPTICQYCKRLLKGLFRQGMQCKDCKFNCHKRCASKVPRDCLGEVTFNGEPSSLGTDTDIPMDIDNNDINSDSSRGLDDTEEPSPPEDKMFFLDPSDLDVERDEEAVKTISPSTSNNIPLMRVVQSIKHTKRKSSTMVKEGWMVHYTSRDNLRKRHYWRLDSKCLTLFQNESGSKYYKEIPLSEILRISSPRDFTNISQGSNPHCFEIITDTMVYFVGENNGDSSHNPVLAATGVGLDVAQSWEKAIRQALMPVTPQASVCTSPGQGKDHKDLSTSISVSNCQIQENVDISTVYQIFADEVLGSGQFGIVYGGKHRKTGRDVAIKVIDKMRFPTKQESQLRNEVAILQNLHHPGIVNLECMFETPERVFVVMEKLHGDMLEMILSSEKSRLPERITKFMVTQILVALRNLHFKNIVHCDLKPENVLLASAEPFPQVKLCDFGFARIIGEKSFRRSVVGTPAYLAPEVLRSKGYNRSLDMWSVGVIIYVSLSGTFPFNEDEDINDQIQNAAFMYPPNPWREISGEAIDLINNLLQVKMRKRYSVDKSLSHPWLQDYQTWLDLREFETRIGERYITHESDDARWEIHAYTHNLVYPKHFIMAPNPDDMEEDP

[4] = biological target: T3, Mitogen-activated protein kinase kinase kinase 7 (Homo sapiens) (UniProt O43318); experiment: Inhibition of TAK1 in human HeLa cells lysate at 50 uM pre incubated for 15 mins followed by ATP acyl phosphate probe addition and measured after 10 mins by LC-MS/MS analysis relative to control; type: subcellular; conditions: time 25.0 min
T3 sequence (whole entry): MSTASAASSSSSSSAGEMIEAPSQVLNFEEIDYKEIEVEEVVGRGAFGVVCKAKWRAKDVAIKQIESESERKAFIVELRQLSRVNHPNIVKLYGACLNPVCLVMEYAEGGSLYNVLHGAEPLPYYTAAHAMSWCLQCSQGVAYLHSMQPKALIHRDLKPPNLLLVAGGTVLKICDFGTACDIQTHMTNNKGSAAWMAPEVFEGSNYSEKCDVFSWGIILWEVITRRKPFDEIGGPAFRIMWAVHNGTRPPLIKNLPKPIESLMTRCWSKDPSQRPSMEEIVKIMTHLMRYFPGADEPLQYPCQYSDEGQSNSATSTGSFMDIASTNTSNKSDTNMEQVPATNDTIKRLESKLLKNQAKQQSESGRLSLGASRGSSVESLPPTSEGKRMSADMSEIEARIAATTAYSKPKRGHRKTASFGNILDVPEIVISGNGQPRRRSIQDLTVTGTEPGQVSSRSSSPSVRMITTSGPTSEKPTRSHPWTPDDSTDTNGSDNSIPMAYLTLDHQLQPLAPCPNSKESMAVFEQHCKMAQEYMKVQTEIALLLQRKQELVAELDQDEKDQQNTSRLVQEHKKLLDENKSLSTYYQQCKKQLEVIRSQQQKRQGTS

[5] = biological target: Cyclin-dependent kinase 8/19 (Homo sapiens, UniProt P49336+Q9BWU1); experiment: Inhibition of CDK8/CDK11 in human HeLa cells lysate at 2 uM pre incubated for 15 mins followed by ATP acyl phosphate probe addition and measured after 10 mins by LC-MS/MS analysis relative to control; type: subcellular; conditions: time 25.0 min
Sequence of Cyclin-dependent kinase 8/19 (P49336 whole entry, looked up, the tested form may be a part): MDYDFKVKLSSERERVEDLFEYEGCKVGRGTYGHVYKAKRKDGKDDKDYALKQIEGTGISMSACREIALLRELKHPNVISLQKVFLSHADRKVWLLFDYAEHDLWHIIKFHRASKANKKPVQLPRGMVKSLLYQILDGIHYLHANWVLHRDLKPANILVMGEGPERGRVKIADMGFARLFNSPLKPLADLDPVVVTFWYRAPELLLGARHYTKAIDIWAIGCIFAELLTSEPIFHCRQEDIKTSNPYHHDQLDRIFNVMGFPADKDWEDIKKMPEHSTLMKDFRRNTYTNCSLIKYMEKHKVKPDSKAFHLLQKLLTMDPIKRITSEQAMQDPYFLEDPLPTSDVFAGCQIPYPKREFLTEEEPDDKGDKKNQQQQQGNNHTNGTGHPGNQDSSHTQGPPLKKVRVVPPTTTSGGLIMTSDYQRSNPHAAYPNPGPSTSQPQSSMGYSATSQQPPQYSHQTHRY
Sequence of Cyclin-dependent kinase 8/19 (Q9BWU1 whole entry, looked up, the tested form may be a part): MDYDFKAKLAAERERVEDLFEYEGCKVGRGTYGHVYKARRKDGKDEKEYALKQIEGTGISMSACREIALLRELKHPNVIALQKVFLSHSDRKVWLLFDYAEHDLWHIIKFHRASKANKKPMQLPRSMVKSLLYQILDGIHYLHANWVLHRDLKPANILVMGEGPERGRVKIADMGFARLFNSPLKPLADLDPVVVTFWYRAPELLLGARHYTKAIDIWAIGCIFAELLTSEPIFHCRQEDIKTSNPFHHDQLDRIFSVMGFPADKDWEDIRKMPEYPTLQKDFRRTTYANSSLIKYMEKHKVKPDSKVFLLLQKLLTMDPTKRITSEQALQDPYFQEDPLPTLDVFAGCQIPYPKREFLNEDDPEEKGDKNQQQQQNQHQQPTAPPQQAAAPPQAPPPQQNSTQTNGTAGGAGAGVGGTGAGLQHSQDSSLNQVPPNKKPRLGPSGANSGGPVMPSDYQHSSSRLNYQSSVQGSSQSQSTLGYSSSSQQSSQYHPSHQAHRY
Summary of the method: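 KiNativ profiling in HeLa lysate (5 mg/mL total protein). Lysate incubated 15 min with inhibitor at 50, 10, 2, 0.8 or 0 μM. ATP or ADP acylphosphate probe then added (5 μM final) and reacted 10 min. Reaction stopped with urea and analysed by targeted MS, using up to four fragment ions per kinase peptide-probe conjugate. % inhibition taken against untreated lysate. Run in duplicate.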

[6] = biological target: Tyrosine-protein kinase ABL (Homo sapiens, UniProt P00519+P42684); experiment: Inhibition of ABL1/2 in human HeLa cells lysate at 2 uM pre incubated for 15 mins followed by ATP acyl phosphate probe addition and measured after 10 mins by LC-MS/MS analysis relative to control; type: subcellular; conditions: time 25.0 min
Sequence of Tyrosine-protein kinase ABL (P00519 whole entry, looked up, the tested form may be a part): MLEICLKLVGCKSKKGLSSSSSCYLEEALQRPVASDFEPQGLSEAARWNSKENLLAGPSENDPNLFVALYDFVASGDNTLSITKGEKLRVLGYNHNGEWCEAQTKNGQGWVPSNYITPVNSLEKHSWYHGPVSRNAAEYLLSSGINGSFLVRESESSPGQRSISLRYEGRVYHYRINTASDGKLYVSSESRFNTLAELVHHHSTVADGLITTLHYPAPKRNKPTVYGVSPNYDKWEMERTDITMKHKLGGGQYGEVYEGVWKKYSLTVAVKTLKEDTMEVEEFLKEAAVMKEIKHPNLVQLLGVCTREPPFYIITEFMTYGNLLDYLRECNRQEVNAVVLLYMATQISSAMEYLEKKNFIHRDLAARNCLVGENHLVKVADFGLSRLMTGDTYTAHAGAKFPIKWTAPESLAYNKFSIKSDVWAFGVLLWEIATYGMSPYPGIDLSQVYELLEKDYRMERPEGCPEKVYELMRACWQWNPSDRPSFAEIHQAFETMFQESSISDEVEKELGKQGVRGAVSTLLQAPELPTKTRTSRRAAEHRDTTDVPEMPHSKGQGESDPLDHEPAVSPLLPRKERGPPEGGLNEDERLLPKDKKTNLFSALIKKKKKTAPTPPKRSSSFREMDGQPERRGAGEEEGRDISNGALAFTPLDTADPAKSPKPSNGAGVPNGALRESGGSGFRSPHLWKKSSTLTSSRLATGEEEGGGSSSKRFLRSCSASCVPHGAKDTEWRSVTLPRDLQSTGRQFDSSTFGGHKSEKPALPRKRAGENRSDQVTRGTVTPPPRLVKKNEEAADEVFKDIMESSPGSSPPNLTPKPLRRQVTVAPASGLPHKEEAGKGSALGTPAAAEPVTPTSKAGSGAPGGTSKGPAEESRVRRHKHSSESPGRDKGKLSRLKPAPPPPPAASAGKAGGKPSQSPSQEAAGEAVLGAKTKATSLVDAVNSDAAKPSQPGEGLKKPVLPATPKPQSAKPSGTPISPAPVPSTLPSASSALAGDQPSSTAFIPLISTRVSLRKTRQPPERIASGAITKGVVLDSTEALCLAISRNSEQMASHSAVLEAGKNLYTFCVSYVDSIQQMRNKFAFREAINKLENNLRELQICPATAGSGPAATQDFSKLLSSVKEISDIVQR
Sequence of Tyrosine-protein kinase ABL (P42684 whole entry, looked up, the tested form may be a part): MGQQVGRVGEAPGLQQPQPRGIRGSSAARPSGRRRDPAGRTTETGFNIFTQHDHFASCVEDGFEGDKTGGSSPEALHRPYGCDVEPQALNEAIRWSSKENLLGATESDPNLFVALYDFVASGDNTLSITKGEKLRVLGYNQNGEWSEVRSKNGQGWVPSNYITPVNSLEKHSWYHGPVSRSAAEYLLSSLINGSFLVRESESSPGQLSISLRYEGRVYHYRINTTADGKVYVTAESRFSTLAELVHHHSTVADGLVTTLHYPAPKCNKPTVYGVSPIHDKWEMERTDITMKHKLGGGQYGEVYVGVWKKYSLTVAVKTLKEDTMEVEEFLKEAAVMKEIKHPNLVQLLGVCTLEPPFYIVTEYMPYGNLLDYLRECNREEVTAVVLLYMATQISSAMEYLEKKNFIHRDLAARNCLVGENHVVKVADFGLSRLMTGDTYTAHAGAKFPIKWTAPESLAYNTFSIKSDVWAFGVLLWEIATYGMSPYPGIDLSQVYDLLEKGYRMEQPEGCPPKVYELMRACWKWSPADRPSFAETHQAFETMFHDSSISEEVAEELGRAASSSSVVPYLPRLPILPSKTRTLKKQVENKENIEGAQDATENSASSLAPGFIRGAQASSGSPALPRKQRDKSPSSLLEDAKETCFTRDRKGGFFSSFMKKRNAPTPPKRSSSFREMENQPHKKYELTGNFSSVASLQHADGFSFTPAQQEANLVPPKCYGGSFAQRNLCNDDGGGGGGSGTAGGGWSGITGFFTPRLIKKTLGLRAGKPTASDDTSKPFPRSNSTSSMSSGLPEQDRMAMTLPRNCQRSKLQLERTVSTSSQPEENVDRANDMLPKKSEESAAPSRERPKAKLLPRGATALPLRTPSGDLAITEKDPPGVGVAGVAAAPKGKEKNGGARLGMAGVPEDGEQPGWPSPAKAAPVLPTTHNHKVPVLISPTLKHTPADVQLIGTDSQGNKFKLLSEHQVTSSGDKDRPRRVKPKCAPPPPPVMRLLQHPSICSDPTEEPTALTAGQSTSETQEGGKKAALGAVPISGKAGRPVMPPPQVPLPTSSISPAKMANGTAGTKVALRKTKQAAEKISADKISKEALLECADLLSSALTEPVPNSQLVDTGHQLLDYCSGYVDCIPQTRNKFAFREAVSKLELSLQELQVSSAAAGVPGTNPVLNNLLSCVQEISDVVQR
Summary of the method: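 HeLa cell lysates (5 mg/mL total protein) were preincubated with inhibitor at 0, 0.8, 2, 10 or 50 μM for 15 min. ATP or ADP acylphosphate probe was then added (5 μM final) for 10 min, and reactions were stopped with urea. Up to four fragment ions per kinase probe-peptide were quantified by targeted MS. % inhibition was taken relative to untreated lysate. Run in duplicate.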

CCOc1cc(N2CCC(O)CC2)ccc1Nc1ncc2c(n1)N(C)c1ccccc1C(=O)N2C
inhibition at 50 µM [1]: -27.3%
inhibition [2]: 12%
inhibition [3]: 5.5%
inhibition [4]: 15.7%
inhibition [5]: -7.5%
inhibition [6]: 11.5%
